This note sets out measurements from PMC3313489 (European journal of lipid science and technology : EJLST, 2011).

The structures appear in SMILES notation. Read-outs that look alike come from different tables or passages of the source.

Experiment [1] concerns Human neuroblastoma SH-SY5Y cells. The experiment can be described thus: Cell viability, resazurin reduction. In kind it is cell-based. To be noted: for degeneration of the cells: 10 μM (printed for AA), 72 h, Figure 4C. (In general: The colour change of resazurin is a common sign of viable cells or microbes.)
The target in experiment [2] is T1, PMPMEase (Sus scrofa, UniProt Q29550).
T1 sequence (Q29550 19-566): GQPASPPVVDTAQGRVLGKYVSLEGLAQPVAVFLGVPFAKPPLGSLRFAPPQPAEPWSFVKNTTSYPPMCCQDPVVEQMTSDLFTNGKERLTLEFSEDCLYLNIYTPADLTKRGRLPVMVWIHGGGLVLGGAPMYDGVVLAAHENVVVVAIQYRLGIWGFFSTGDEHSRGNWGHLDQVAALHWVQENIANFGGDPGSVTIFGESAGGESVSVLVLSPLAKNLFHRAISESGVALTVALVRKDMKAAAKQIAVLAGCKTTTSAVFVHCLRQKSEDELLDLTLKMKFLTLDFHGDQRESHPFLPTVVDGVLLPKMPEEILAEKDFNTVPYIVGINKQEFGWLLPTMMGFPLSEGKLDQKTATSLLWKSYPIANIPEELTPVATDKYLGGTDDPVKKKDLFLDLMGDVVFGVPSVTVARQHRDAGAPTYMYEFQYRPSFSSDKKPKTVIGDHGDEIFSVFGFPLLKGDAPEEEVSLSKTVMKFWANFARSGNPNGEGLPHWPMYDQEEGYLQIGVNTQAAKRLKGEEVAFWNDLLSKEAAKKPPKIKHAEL
Description: PMPMEase enzyme assay with RD-PNB substrate. In kind it is biochemical, porcine. To be noted: for decrease in PMPMEase inhibitory potency relative to AA: from IC50 values, AA as comparator.

Experiment [3] concerns the target T2, PMPMEase (Homo sapiens, UniProt P23141).
T2 sequence (P23141 18-567): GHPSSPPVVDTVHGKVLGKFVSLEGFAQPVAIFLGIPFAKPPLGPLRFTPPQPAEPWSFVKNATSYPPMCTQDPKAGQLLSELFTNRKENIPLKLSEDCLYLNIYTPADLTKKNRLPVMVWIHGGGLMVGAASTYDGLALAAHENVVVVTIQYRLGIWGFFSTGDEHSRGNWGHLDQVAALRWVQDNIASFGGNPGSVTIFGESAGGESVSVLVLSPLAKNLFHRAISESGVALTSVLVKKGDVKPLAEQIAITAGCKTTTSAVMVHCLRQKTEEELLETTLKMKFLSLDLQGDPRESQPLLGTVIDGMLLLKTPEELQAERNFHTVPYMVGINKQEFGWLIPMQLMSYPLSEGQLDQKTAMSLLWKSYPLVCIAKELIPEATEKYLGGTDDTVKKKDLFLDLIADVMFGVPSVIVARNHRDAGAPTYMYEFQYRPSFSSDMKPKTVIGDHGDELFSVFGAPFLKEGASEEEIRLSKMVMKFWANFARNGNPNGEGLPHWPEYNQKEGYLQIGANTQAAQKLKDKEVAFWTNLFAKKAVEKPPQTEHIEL
Description: PMPMEase activity in lysates of FFA-treated SH-SY5Y cells. The class given is cell-based. Conditions: DMSO-induced degenerated cells, non-specific cytotoxic agent. A digest of the protocol:
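SH-SY5Y cells were seeded in 24-well plates at 5 × 10^5 and exposed to fatty acids (0–200 μM) or DMSO for 24 h, then lysed in medium with Triton X-100. Lysate was incubated at 37 °C with RD-PNB in 100 mM Tris-HCl, pH 7.4. Reactions were stopped with methanol on ice and spun, and product was measured by RP-HPLC (UV 260 nm). Means ± S.E.M.; ANOVA with Dunnett's test.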

Where [4] appears, read: purified PMPMEase 5 μg, RD-PNB 1 mM, 37°C, pH 7.4.
[5] abbreviates: purified PMPMEase 5 μg, RD-PNB 1 mM, 15 min pre-incubation, 37°C, pH 7.4.

For `CCCCCCCCCCCCCCCCCCCC(=O)O` [Arachidic acid], in experiment [1] (200 μM, 24 h exposure, listed as ARA), the “effect on cell viability (in words)” value is “no effect on cell viability”. At PMPMEase [2], the concentration for half-maximal inhibition (IC50) (in general, the concentration that inhibits the measured activity by half) is greater than 1000 µM and the Ki (commonly the equilibrium dissociation constant of an inhibitor or competing ligand from its target) was greater than 28 µM.

Regarding `CCCCC/C=C\C/C=C\C/C=C\C/C=C\CCCC(=O)O` [Arachidonic acid], the “degeneration of the cells” value in experiment [1] was 99 ± 0.1%. Half-maximal inhibition against PMPMEase [2] (IC50) was put at 6.6 µM.

Turning to `C[S+](C)[O-]` [DMSO, dimethylsulfoxide], the “loss of PMPMEase enzyme activity in degenerated cells” value at PMPMEase [3] is 49 ± 3%.

At PMPMEase [2], `CCCCCCCCCC(=O)O` [Decanoic acid] registered an IC50 greater than 1000 µM and an inhibitory constant (Ki) greater than 28 µM.

`CC/C=C\C/C=C\C/C=C\C/C=C\C/C=C\C/C=C\CCC(=O)O` [Docosahexaenoic acid] yielded an IC50 on PMPMEase [2] of 130 µM.

For `CC/C=C\C/C=C\C/C=C\C/C=C\C/C=C\CCCC(=O)O` [Eicosapentaenoic acid], the half-inhibitory concentration (IC50) at PMPMEase [2] turned out to be 12 µM.

`CCCCCCCC/C=C/CCCCCCCC(=O)O` [Elaidic acid]: on PMPMEase [2], the 50% inhibitory concentration (IC50) is greater than 1000 µM and the inhibition constant (Ki) is greater than 28 µM.

With `CCCCCCCC/C=C\CCCCCCCCCCCC(=O)O` [Erucic acid], on PMPMEase [2], the half-maximal inhibitory concentration (IC50) was greater than 1000 µM and the inhibition constant Ki was greater than 28 µM.

At PMPMEase [2] (setting [4]), `CCCCCCCCCCCC(=O)O` [Lauric acid] registered a Ki of 6.5 µM. Further, half-maximal inhibition at PMPMEase [2] (setting [5]) (IC50) required 230 µM.

On PMPMEase [2], `CCCCC/C=C\C/C=C\CCCCCCCC(=O)O` [Linoleic acid] returned an IC50 of 64 µM and an inhibition constant Ki of 1.8 µM.

`CC/C=C\C/C=C\C/C=C\CCCCCCCC(=O)O` [Linolenic acid] returned a 50% inhibitory concentration (IC50) at PMPMEase [2] of 22 µM.

As for `CCCCCCCCCCCCCC(=O)O` [Myristic acid], at PMPMEase [2], the IC50 is 100 µM and the inhibition constant Ki is 2.8 µM.

Take `CCCC/C=C\CCCCCCCC(=O)O` [Myristoleic acid]: at PMPMEase [2], half-maximal inhibition (IC50) was put at 63 µM and the affinity, expressed as Ki, was 1.8 µM.

Take `CCCCCCCC(=O)O` [Octanoic acid]: at PMPMEase [2], the concentration for half-maximal inhibition (IC50) is greater than 1000 µM and the Ki was greater than 28 µM.

For the molecule `CCCCCCCC/C=C\CCCCCCCC(=O)O` [Oleic acid], on PMPMEase [2], the IC50 worked out at 53 µM and the inhibition constant (Ki) came out at 1.5 µM.

For `CCCCCCCCCCCCCCCC(=O)O` [Palmitic acid], on PMPMEase [2], the IC50 is greater than 1000 µM and the Ki was greater than 28 µM.

On PMPMEase [2], `CCCCCC/C=C\CCCCCCCC(=O)O` [Palmitoleic acid] yielded a 50% inhibitory concentration (IC50) of 37 µM and a Ki of 1 µM.

On PMPMEase [2], `CCCCC[C@H](O)/C=C/[C@H]1C=CC(=O)[C@@H]1CCCCCCC(=O)O` [Prostaglandin A1] returned a concentration for half-maximal inhibition (IC50) greater than 1000 µM and an inhibition constant Ki greater than 28 µM.

In the case of `CCCCC[C@H](O)/C=C/[C@H]1C=CC(=O)[C@@H]1C/C=C\CCCC(=O)O` [Prostaglandin A2], on PMPMEase [2], the IC50 was found to be 420 µM and the “decrease in PMPMEase inhibitory potency relative to AA” value is on record as “over 63 fold”.

In the case of `CCCCC[C@H](O)/C=C/C1=C(CCCCCCC(=O)O)C(=O)CC1` [Prostaglandin B1], the IC50 at PMPMEase [2] is 580 µM.

With `CCCCC[C@H](O)/C=C/[C@H]1[C@H](O)CC(=O)[C@@H]1CCCCCCC(=O)O` [Prostaglandin E1], the 50% inhibitory concentration (IC50) at PMPMEase [2] was greater than 1000 µM.

`CCCCC[C@H](O)/C=C/[C@H]1[C@H](O)CC(=O)[C@@H]1C/C=C\CCCC(=O)O` [Prostaglandin E2]: the “degeneration of the cells” value in experiment [1] came to 34 ± 4.0%. Moreover, at PMPMEase [2], the half-inhibitory concentration (IC50) is greater than 1000 µM and the “decrease in PMPMEase inhibitory potency relative to AA” value is reported as greater than 150 fold.

The molecule `CCCCC[C@H](O)/C=C/[C@@H]1[C@@H](CCCCCCC(=O)O)[C@H](O)C[C@H]1O` [Prostaglandin F1β] showed a Ki at PMPMEase [2] (setting [4]) greater than 28 µM. This molecule also registered an IC50 at PMPMEase [2] (setting [5]) greater than 1000 µM.

On to `CCCCC[C@H](O)/C=C/[C@@H]1[C@@H](C/C=C\CCCC(=O)O)[C@@H](O)C[C@H]1O` [Prostaglandin F2α], for which, in experiment [1], the “degeneration of the cells” value came out at 19 ± 5.6%. Moreover, on PMPMEase [2], the IC50 was greater than 1000 µM and the inhibitory constant (Ki) was greater than 28 µM.

With `CCCCCCCCCCCCCCCCCC(=O)O` [Stearic acid], at PMPMEase [2], the IC50 is greater than 1000 µM and the Ki is greater than 28 µM.
